Activity calls are given as the source filed them. The calls are words filed in the database; no cut-off is given here.
How the values were obtained:
[1] = AUC (0 to infinity) in C57BL/6 mouse at 10 mg/kg, po; format: ADME, organism-based; parameters: route oral, time infinity, dose 10 mg/kg; settings: in vivo
Summary of the method: (§1)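 Male C57BL/6 mice, n = 3, dosed IV at 5 mg/kg, IP at 10 mg/kg or by oral gavage (PO) at 10 mg/kg. All doses formulated in DMSO:cremophor:0.9% NaCl = 5:5:90. AUC from time zero to infinity (h*ng/mL) was derived from plasma drug levels and is reported as the mean of the males.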

[2] = molecular target: T1, Ileal sodium/bile acid cotransporter (Homo sapiens, UniProt Q12908); assay: Inhibition of human ASBT
T1 sequence (Q12908 whole entry): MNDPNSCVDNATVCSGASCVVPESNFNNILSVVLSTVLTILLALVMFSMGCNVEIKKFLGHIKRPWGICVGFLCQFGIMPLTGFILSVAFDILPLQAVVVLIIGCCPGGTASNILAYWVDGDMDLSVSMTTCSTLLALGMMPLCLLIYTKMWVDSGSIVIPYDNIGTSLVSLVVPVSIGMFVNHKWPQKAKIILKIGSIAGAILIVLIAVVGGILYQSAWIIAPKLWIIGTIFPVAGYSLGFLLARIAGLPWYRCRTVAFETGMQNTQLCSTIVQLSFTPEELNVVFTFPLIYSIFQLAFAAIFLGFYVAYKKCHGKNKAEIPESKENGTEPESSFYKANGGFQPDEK

Hepatitis B virus [3] = assay: (§2) Antiviral activity against HBV infected in human HepG2-NTCP cells assessed as reduction in HBV viral transcription at 10 uM cells inoculated with virus for 4 hrs at room temperature and 37 degree C for 24 hrs followed inoculum changed with PMM medium for every 2 days until day 5 post infection by DIG-labelled GAPDH based northern blot analysis; format: functional, organism-based; settings: time 28.0 hrs
Summary of the method: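 Infected HepG2-NTCP cells given compound either with the HBV inoculum or at dpi 3–5; RNA extracted with TRIzol, run on 1.0% agarose–formaldehyde/MOPS gel. Northern blot as for Southern, probed with DIG-labelled full-length HBV genome plus DIG-labelled GAPDH probe.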

[4] = AUC (0 to infinity) in C57BL/6 mouse at 5 mg/kg, iv; format: ADME, organism-based; parameters: time infinity, route intravenous, dose 5 mg/kg; settings: in vivo; summary of the method: as §1
[5] = Half life in C57BL/6 mouse at 10 mg/kg, po; format: ADME, organism-based; settings: in vivo
Summary of the method: (§3)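 Male C57BL/6 mice (n = 3), single dose IV 5 mg/kg, IP 10 mg/kg or PO 10 mg/kg in DMSO:cremophor:0.9% NaCl 5:5:90; plasma parameters reported as means.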

[6] = Bioavailability in C57BL/6 mouse at 10 mg/kg, ip; format: ADME, organism-based; settings: in vivo; summary of the method: as §3
Hepatitis B virus [7] = assay: as §2, with “cccDNA levels” for “viral transcription at 10 uM”, “probe” for “GAPDH”, “southern” for “northern”; format: functional, organism-based; settings: time 28.0 hrs
Summary of the method: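 HepG2-NTCP cells infected with compound added together with HBV inoculum; DNA harvested day 5 post infection by modified Hirt extraction. Southern blot on 1.2% agarose, UV cross-linked, hybridised at 50 °C overnight with DIG-labelled full-length genotype D HBV genomic probe; chemiluminescent detection; 3.2, 2.1 and 1.7 kb HBV fragments as markers.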

[8] = Cmax in C57BL/6 mouse at 10 mg/kg, ip; format: ADME, organism-based; parameters: route intraperitoneal, dose 10 mg/kg; settings: in vivo; summary of the method: as §3
Hepatitis B virus [9] = assay: (§4) Antiviral activity against HBV infected in human HepG2-NTCP cells assessed as reduction in HBeAg secretion cells inoculated with virus for 4 hrs at room temperature and 37 degree C for 24 hrs followed inoculum changed with PMM medium for every 2 days until day 5 post infection by ELISA; format: functional, organism-based
Hepatitis delta virus [10] = assay: Antiviral activity against HDV infected in human HepG2-NTCP cells assessed as reduction in HDV delta Ag measured 5 days post infection by DAPI staining based immunofluorescence assay relative to control; format: functional, cell-based; settings: time 5.0 day
Summary of the method: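 HepG2-NTCP cells infected with HDV in presence of compound; delta antigen stained at dpi 5 with FITC-labelled anti-delta antibody, nuclei with DAPI; high-content imaging and image analysis give infection ratio relative to DMSO control.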

[11] = AUC (0 to infinity) in C57BL/6 mouse at 10 mg/kg, ip; format: ADME, organism-based; parameters: time infinity, route intraperitoneal, dose 10 mg/kg; settings: in vivo; summary of the method: as §1
Hepatitis delta virus [12] = assay: Antiviral activity against HDV infected in C57B/L transgenic mouse harbouring human NTCP assessed as decrease in viral RNA levels in liver at 40 mg/kg, ip administered for 2 consecutive days followed by HDV challenge at day 2 and measured at day 8 post infection by qPCR analysis; format: functional, organism-based; settings: time 8.0 day
Summary of the method: (§5)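 Neonatal hNTCP-transgenic C57B/L mice received 40 mg/kg i.p. before HDV inoculation, either once or on two consecutive days (n = 4 per group; vehicle group n = 5). HDV was given at 5 × 10⁹ Geq i.p. on day 9 after birth, and mice were sacrificed on day 15. Liver RNA was assayed by RT-qPCR on cDNA from 20 ng RNA, with NTCP mRNA also measured. Group medians are shown.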

Hepatitis B virus [13] = assay: as §4, with “HBV genotype B” for “HBV”, “secretion at 2 uM” for “secretion”; format: functional, organism-based; settings: time 28.0 hrs
Summary of the method: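 HepG2-NTCP cells seeded 4–6 h, then primary maintenance medium 20–24 h; virus inoculum plus compound dilutions 4 h at room temperature, then 37 °C 24 h; medium changed every 2 days to PMM with 2% FBS until day 5 post infection. Secreted HBeAg measured by ELISA; IC50 by nonlinear regression from six or more points, three repeats.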

[14] = molecular target: T2, Hepatic sodium/bile acid cotransporter (Mus musculus, UniProt O08705); assay: Inhibition of mouse NTCP-mediated [3H]-TCA uptake expressed in human HepG2 cells at 2 uM incubated for 2 hrs followed by substrate addition and measured for 10 mins by microbeta liquid scintillation counter analysis; format: cell-based; settings: hepg2, 2.167 h, time 130 min
T2 sequence (O08705 whole entry): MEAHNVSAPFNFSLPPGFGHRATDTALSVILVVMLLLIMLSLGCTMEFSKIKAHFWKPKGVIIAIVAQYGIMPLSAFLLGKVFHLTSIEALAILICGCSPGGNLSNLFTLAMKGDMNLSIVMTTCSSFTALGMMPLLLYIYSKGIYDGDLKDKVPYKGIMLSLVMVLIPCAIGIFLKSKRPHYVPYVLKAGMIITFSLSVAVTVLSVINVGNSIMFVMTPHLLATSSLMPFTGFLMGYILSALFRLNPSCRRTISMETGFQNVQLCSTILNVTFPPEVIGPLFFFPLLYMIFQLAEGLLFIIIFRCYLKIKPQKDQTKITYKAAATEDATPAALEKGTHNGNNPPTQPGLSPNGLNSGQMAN
Summary of the method: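 HepG2 cells expressing NTCP (human, mouse, monkey or tree shrew) seeded 4–6 h, PMM 20–24 h; compound 2 h, then Na+ Ringer's buffer with 2 μM 3H-TCA, 37 °C 10 min; PBS washes, lysis in 1% Triton X-100, scintillation counting. Single-concentration lines at 2 μM.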

Hepatitis delta virus [15] = assay: Antiviral activity […] infected in C57B/L transgenic mouse harbouring human NTCP assessed as decrease in viral RNA levels in liver at 40 mg/kg, ip administered as single dose followed by HDV challenge at day 2 and measured at day 8 post infection by qPCR analysis; format: functional, organism-based; settings: time 8.0 day; summary of the method: as §5
[16] = Half life in C57BL/6 mouse at 10 mg/kg, ip; format: ADME, organism-based; settings: in vivo; summary of the method: as §3
[17] = Cmax in C57BL/6 mouse at 10 mg/kg, po; format: ADME, organism-based; parameters: route oral, dose 10 mg/kg; settings: in vivo; summary of the method: as §3

CC[C@@H]1NC(=O)[C@H]([C@@H]2O[C@@H](Sc3cccc(OCc4ccccc4)c3)C[C@H]2C)N(C)C(=O)[C@H](C(C)C)N(C)C(=O)[C@H](CC(C)C)N(C)C(=O)[C@H](CC(C)C)N(C)C(=O)[C@@H](C)NC(=O)[C@H](C)NC(=O)[C@H](CC(C)C)N(C)C(=O)[C@H](C(C)C)NC(=O)[C@H](CC(C)C)N(C)C(=O)CN(C)C1=O
AUC(0-inf) [1]: 14500 ng·h/mL
inhibition (INH) [2]: Not Active
Activity (Hepatitis B virus [3]): Active
AUC(0-inf) [4]: 39700 ng·h/mL
half-life [5]: 5.65 h
bioavailability [6]: 110%
Activity (Hepatitis B virus [7]): Dose-dependent effect
Cmax [8]: 12400 ng/mL
IC50 (Hepatitis B virus [9]): 110 nM
Activity (Hepatitis delta virus [10]): Dose-dependent effect
AUC(0-inf) [11]: 87400 ng·h/mL
Activity (Hepatitis delta virus [12]): Active
Activity (Hepatitis B virus [13]): Active
inhibition (INH) [14]: Active
Activity (Hepatitis delta virus [15]): Active
half-life [16]: 5.68 h
Cmax [17]: 2290 ng/mL

Source: ChEMBL document CHEMBL4706643 (J Med Chem, 2021)
